The source made the active and inactive calls. The rule behind the calls is not given here.
What was measured:
[1] = system: Human immunodeficiency virus 1; assay: Antiviral activity against HIV1 infected in TNFalpha-stimulated human U1 cells assessed as inhibition of viral replication after 72 hrs; format: functional, organism-based; conditions: for EC50: Human immunodeficiency virus 1, U1, 72 h
In short: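 U1 cells (50,000/ml, RPMI/10% FCS) were induced with 5 ng/ml TNF-α and given compound at the same time over a six-point range from 0 to 11.9 or 25.1 μM, for 3 days. Supernatant reverse transcriptase activity was read. Cell toxicity was by MTS reduction (formazan at 492 nm) relative to untreated cells. Values were interpolated between bracketing points.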

HeLa = assay: Inhibition of HIV1 Rev expressed in human HeLa cells co-expressing firefly luciferase reporter gene assessed as inhibition of firefly luciferase expression after 24 hrs; format: cell-based; conditions: Human immunodeficiency virus 1
In short: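 HeLa line with an integrated Rev-dependent Renilla luciferase reporter, plus firefly luciferase and HIV-1 IIIB Rev under Tet-Off control. Doxycycline was removed to induce expression alongside compound at various concentrations. Cells were plated at 2 × 10^4/well in triplicate.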

[2] = Cytotoxicity against african green monkey 5BD.1 cells after 2 days by MTS assay; format: cell-based; conditions: chlorocebus aethiops, read-out: TC50
In short: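 5BD.1 cells (COS-derived, Rev-dependent Gag-Pol particle producers; 20,000/well) were given compound at 0.1–30 μM for 16 h, then refreshed with compound for 24 h more. Cells were collected at 40 h for the MTS proliferation assay, with formazan read at 492 nm versus untreated cells. TC50 was by curve fit.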

[3] = Inhibition of HIV1 Rev expressed in african green monkey 5BD.1 cells assessed as inhibition of p24 antigen treated for 16 hrs after washout with medium again readded for 24 hrs by ELISA
[4] = Cytotoxicity against human MT4 cells after 5 days by MTS assay; format: cell-based; conditions: read-out: TC50
In short: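 MT-4 T cells were incubated with compound for 5 days. Toxicity was by MTS tetrazolium reduction, with formazan absorbance at 492 nm compared with cells given no compound.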

[5] = Inhibition of HIV1 Rev expressed in human HeLa cells co-expressing renilla luciferase reporter gene assessed as inhibition of renilla luciferase expression after 24 hrs; format: cell-based; conditions: Human immunodeficiency virus 1, HeLa
In short: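 HeLa line with stably integrated Rev-dependent Renilla luciferase reporter (CMV promoter) plus bicistronic firefly luciferase/HIV-1 IIIB rev construct under Tet-Off; doxycycline withdrawn to induce Rev and both luciferases while compound added at various concentrations.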

[6] = system: Human immunodeficiency virus 1; assay: Antiviral activity against HIV1 infected in TNFalpha-stimulated human U1 cells assessed as inhibition of Nef synthesis at 10 uM after 24 hrs by Western blotting; format: functional, organism-based
In short: (§1)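 U1 cells carrying integrated provirus were induced with TNF-α and given compound (5 or 10 μM). After 24 h, cells were harvested and analysed by Western blot for p24, Pr55gag and Nef using p24- and Nef-specific monoclonal antibodies.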

[7] = system: Human immunodeficiency virus 1; assay: Inhibition of HIV1 Rev-radiolabeled Rev response element interaction at up to 100 uM after 10 mins by electrophoretic mobility shift assay
In short: (§2)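 A 234-bp RRE RNA was transcribed with [32P]UTP and T7 polymerase, then refolded (80°C 3 min, slow cooling). RRE (0.5 ng) was incubated with bacterial Rev (38 ng) in HEPES-KOH pH 7.8, 200 mM KCl, 4 mM MgCl2, glycerol with compound (up to 100 μM) on ice for 10 min. Complexes were resolved by PAGE and read by phosphorimager.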

[8] = system: Human immunodeficiency virus 1; assay: Antiviral activity against HIV1 NL4-3 infected in human SupT1 cells assessed as inhibition of viral growth at 10 uM after 30 days by p24 ELISA; format: functional, organism-based; conditions: SUP-T1
In short: (§3)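 SupT1 cells (5 × 10^6) were Polybrene-treated and infected with NL4-3 (50 ng p24 equivalents), then washed. They were cultured in RPMI/10% FCS with compound at fixed levels (0.8 and 8 μM, or 1 and 10 μM) or none. Cultures were split every 3 days with fresh compound-containing medium for 30–31 days. Supernatant p24 was measured by ELISA.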

[9] = system: Human immunodeficiency virus 1; assay: Antiviral activity against HIV1 infected in TNFalpha-stimulated human U1 cells assessed as inhibition of p24 synthesis at 10 uM after 24 hrs by Western blotting; format: functional, organism-based; in short: as §1
[10] = system: Human immunodeficiency virus 1; assay: Antiviral activity against HIV1 NL4-3 infected in human 293T cells assessed as inhibition of p24 synthesis at 10 uM after 24 hrs by Western blotting
[11] = system: Human immunodeficiency virus 1; assay: Antiviral activity against HIV1 NL4-3 infected in human SupT1 cells assessed as inhibition of viral growth at 1 uM after 30 days by p24 ELISA; format: functional, organism-based; conditions: SUP-T1; in short: as §3
[12] = system: Human immunodeficiency virus 1; assay: Antiviral activity against HIV1 Brazilian isolate 93BR021 infected in PHA-stimulated human PBMC assessed as inhibition of viral replication after 7 days; format: functional, organism-based; conditions: Human immunodeficiency virus 1, Brazilian isolate 93BR021, 168 h
In short: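 PHA-stimulated (4 μg/ml, 48–72 h) PBMCs pooled from at least two donors, kept in 20 U/ml IL-2, 5 × 10^4 cells/well. Infected with primary isolate 93BR021 (CCR5-tropic, subtype B) at MOI ≈0.1 with nine compound concentrations, triplicate wells, for 7 days. Supernatant reverse transcriptase activity was read, then cell MTS toxicity. EC50 was interpolated between bracketing points.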

[13] = Inhibition of Mason-Pfizer monkey virus […]constitutive transport element-mediated p24 antigen production expressed in human HEK 293T cells after 72 hrs
[14] = system: Human immunodeficiency virus 1; assay: Antiviral activity against HIV1 NL4-3 infected in human 293T cells assessed as inhibition of Nef synthesis at 10 uM after 24 hrs by Western blotting
[15] = system: Human immunodeficiency virus 1; assay: Antiviral activity against HIV1 infected in TNFalpha-stimulated human U1 cells assessed as inhibition of Pr55gag synthesis at 10 uM after 24 hrs by Western blotting; format: functional, organism-based; in short: as §1
HEK-293T = assay: Inhibition of HIV1 Rev-Rev response element-mediated p24 antigen production expressed in human HEK 293T cells after 72 hrs; conditions: Human immunodeficiency virus 1
[16] = as above; conditions: Human immunodeficiency virus 1, HEK-293T
[17] = system: Human immunodeficiency virus 1; assay: Antiviral activity against HIV1 NL4-3 infected in human SupT1 cells assessed as inhibition of viral growth at 0.8 uM after 30 days by p24 ELISA; format: functional, organism-based; conditions: SUP-T1; in short: as §3
[18] = system: Human immunodeficiency virus 1; assay: Antiviral activity against HIV1 NL4-3 infected in human 293T cells assessed as inhibition of p24 synthesis at 8 uM after 24 hrs by Western blotting
[19] = system: Human immunodeficiency virus 1; assay: Antiviral activity against HIV1 infected in TNFalpha-stimulated human U1 cells assessed as inhibition of Pr55gag synthesis at 5 uM after 24 hrs by Western blotting; format: functional, organism-based; in short: as §1
[20] = system: Human immunodeficiency virus 1; assay: Antiviral activity against HIV1 infected in TNFalpha-stimulated human U1 cells assessed as inhibition of p24 synthesis at 5 uM after 24 hrs by Western blotting; format: functional, organism-based; in short: as §1
[21] = system: Human immunodeficiency virus 1; assay: Antiviral activity against HIV1 infected in TNFalpha-stimulated human U1 cells assessed as inhibition of Nef synthesis at 5 uM after 24 hrs by Western blotting; format: functional, organism-based; in short: as §1
[22] = system: Human immunodeficiency virus 1; assay: Antiviral activity against HIV1 NL4-3 infected in human SupT1 cells assessed as inhibition of viral growth at 8 uM after 30 days by p24 ELISA; format: functional, organism-based; conditions: SUP-T1; in short: as §3
[23] = system: Human immunodeficiency virus 1; assay: Antiviral activity against HIV1 NL4-3 infected in human 293T cells assessed as inhibition of Nef synthesis at 8 uM after 24 hrs by Western blotting
U1 = assay: Cytotoxicity against human U1 cells after 3 days by MTS assay; format: cell-based; conditions: u1, 72 h
[24] = system: Human immunodeficiency virus 1; assay: Inhibition of HIV1 Rev-radiolabeled Rev response element interaction after 10 mins by electrophoretic mobility shift assay; in short: as §2

SMILES	TC50 (HeLa)	CC50 at 48 h [2]	EC50 [3]	CC50 at 120 h [4]	EC50 [5]	other results
O=c1c2ccccc2n2nnc3ccc(NCCCN4CCN(CCCNc5ccc6nnn7c8ccccc8c(=O)c5c67)CC4)c1c32 [TEMACRAZINE]						EC50 [1]: 2 µM
CC(=O)Nc1cccc2n[se]nc12	51.6 µM	> 30 µM	10 µM	> 100 µM	8.99 µM	
Fc1ccc(Nc2ncnc3ccccc23)cc1Cl	> 40.8 µM	> 30 µM	3 µM		8.98 µM	
CCOC(=O)c1c(N)ncn1-c1ccccc1	33 µM	> 30 µM	30 µM	> 100 µM	11 µM	
CCc1c(C)nc2sc(C(N)=O)c(N)c2c1C	> 37.6 µM	> 30 µM	0.9 µM	32 µM	1.07 µM	Activity [6]: inactive; Activity [1]: Dose-dependent effect; EC50 [1]: 0.4 µM; inhibition [7]: inactive; Activity [8]: Active; Activity [9]: Active; Activity [10]: Active; Activity [11]: Active; EC50 [12]: 0.29 µM; EC50 [13]: > 15 µM; Activity [14]: inactive; Activity [15]: Active; inhibition (HEK-293T): Dose-dependent effect; EC50 [16]: 3.8 µM
COc1ccc2cc3c(N)n[nH]c3nc2c1	8.41 µM	> 30 µM	0.9 µM	20 µM	0.48 µM	
COc1cccc(NC(=O)c2cc(Cl)nnc2Cl)c1	18.5 µM	> 30 µM	4.9 µM	50 µM	8 µM	
COc1ccc2nc(C(F)(F)F)c(C#N)c(N)c2c1	17.2 µM	> 30 µM	2.5 µM	28 µM	2.24 µM	Activity [1]: Dose-dependent effect; EC50 [1]: < 0.25 µM; inhibition [7]: inactive; Activity [17]: Active; Activity [18]: Active; Activity [19]: Active; Activity [20]: Active; EC50 [12]: 0.63 µM; Activity [21]: inactive; Activity [22]: Active; EC50 [13]: > 15 µM; Activity [23]: inactive; inhibition (HEK-293T): Dose-dependent effect; EC50 [16]: 1.9 µM; Activity (U1): Toxic
NC[C@@H]1O[C@H](O[C@H]2[C@@H](O)[C@H](O[C@@H]3[C@@H](O)[C@H](N)C[C@H](N)[C@H]3O[C@H]3O[C@H](CN)[C@@H](O)[C@H](O)[C@H]3N)O[C@@H]2CO)[C@H](N)[C@@H](O)[C@@H]1O						inhibition [24]: Active
COC(=O)c1c(N)ncn1-c1ccc(C)cc1	> 41.8 µM	> 30 µM	22 µM	> 100 µM	11.2 µM	
CS(=O)(=O)c1ncc(-c2ccc(Br)cc2)cn1	30.9 µM	> 30 µM	0.2 µM	10 µM	7.48 µM	
Cc1cn([C@H]2C[C@H](N=[N+]=[N-])[C@@H](CO)O2)c(=O)[nH]c1=O [ZIDOVUDINE]						EC50 [12]: 2.47 µM
Cc1ccc(NC(=O)c2sc(Cl)nc2C(F)(F)F)cc1	> 39.5 µM	25 µM	1.9 µM	18 µM	9.73 µM	
CCC(=C/[C@H](C)C/C=C/C(C)=C/[C@@H](C)C(=O)[C@@H](C)[C@H](O)[C@@H](C)C/C(C)=C/C(=O)O)/C=C/[C@@H]1OC(=O)C=C[C@@H]1C [LEPTOMYCIN B]	0.02 µM				0.00822 µM	
CCc1c(C(=O)Nc2ccccc2)c(C)nc2sc(C(N)=O)c(N)c12	7.91 µM	> 30 µM	3 µM	> 100 µM	2.42 µM	
